# Data: ChEMBL document CHEMBL4513216, “Probing the Open Global Health Chemical Diversity Library for Multistage-Active Starting Points for Next-Generation Antimalarials” (ACS Infect Dis, 2020)
# Assay: Toxicity liver stage against HepG2, at 10uM
# Assay type: cell-based
# Design: test concentration 10 uM, cell line HepG2-A16-CD81EGFP
# Details: human, HepG2-A16-CD81EGFP cells; read-out: INHIBITION
# Outline: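 Uninfected HepG2-A16-CD81EGFP cells, 3 × 10^3 per well, 1536-well, plated on prespotted compound at 10 μM final, parasite-free screening media added to match infected plates; puromycin 10 μM positive, DMSO 0.5% negative; run in parallel with 48 h PbLuc assay at 37 °C, 5% CO2; viability by CellTiter-Glo luminescence, normalized to controls.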
row,Compound,cytotoxicity at 10 µM [%]
1,Cc1nn(CCC#N)c(C)c1[C@@H]1C=C[C@@H](NCc2cccc(Cl)c2)C1,-1.45
2,CC(C)c1noc(-c2cccc(OCC(N)=O)c2)n1,-7.39
3,COc1cccc(NC(=O)c2nc3ccccc3n(C)c2=O)c1,4.47
4,CC1(C)OCC(CNC(=O)c2cnn(-c3cccc(Cl)c3Cl)c2N)O1 (configuration not stated),1.93
5,Cc1ccc(NC(=O)NCC2(O)CCCC2)cc1C,-6.8
6,Cc1ccccc1CNC(=O)N1CC[C@@H]2CN(C)S(=O)(=O)[C@@H]2CC1,-0.39
7,CCOc1ncnc2c1CCN(C(=O)c1cnccn1)CC2,-6.13
8,CNC(=O)N1CCc2cc(C(=O)NCC3CC3)c(NC(C)C)nc2CC1,2.02
9,CC1CCc2nc(O)c(C(=O)NCc3cccc(F)c3)cc2C1 (configuration not stated),3.43
10,CCOc1ccc(C(=O)Nc2ccn(CC)n2)cc1,3.16
11,CNC(=O)c1cnn2c(C3CCCN3)ccnc12 (configuration not stated),8.88
12,COc1ccccc1NC(=O)c1[nH]nc(C(C)C)c1Br,8.24
13,CSCCC(C)NC(=O)c1cccc(-c2n[nH]c(C)n2)c1 (configuration not stated),1.31
14,CC(C)c1nnc(CN2CC(n3cccn3)C2)o1,-149
15,NC(=O)C(NC1CCN(Cc2ccc(F)cc2)CC1)c1ccccc1 (configuration not stated),-5.4
16,NC(=O)CCn1ccc(NCc2cc(F)ccc2Br)n1,-1.91
17,Cc1cnn(CC(C)NCC(=O)Nc2ccc(Cl)cn2)c1 (configuration not stated),6.05
18,CN(CC(=O)NC(C)(C)C)C(=O)c1cccn1CCc1ccccc1,6.1
19,Cc1ccc(-c2csc(-c3cccc(C(=O)O)c3)n2)cc1,3.21
20,COc1ccccc1OCCNC(=O)NCC(C)C,7.54
21,CC1CCN(C(=O)c2occc2COc2cccc(C#N)c2)CC1,0.106
22,Cc1nc(COc2ccc(OCC(N)=O)cc2)oc1C,4.68
23,CCOC(=O)c1cnn(-c2cc(C)ccn2)c1N,11.3

row,Compound,cytotoxicity at 10 µM [%]
1,O=C(Cn1cc(Cl)cn1)Nc1ccc2c(c1)OCCCO2,4.98
2,O=C(CNC(=O)c1ccoc1)NCCOc1ccc2c(c1)CCC2,-7.98
3,Cc1c(Cl)cccc1NC(=O)CCNc1ccc(C#N)cn1,-0.106
4,Cc1nsc(N2CCN(CC(=O)NCc3cccnc3)CC2)n1,-4.52
5,COC(=O)N1CCC(Nc2cccc(F)c2C(C)=O)C1 (configuration not stated),11.2
6,Cc1ccc(C(=O)NCCNC(=O)c2cncnc2C(C)C)cc1F,9.52
7,COc1ccc(OC)c(C(O)CN2CCN(C3CCCC3)CC2)c1 (configuration not stated),6.81
8,Cc1nn(C)c(N2CCOCC2)c1CNCC1CCCN1C (configuration not stated),-1.96
9,Cc1nc(C)c(C)c(N2CCC3(CCOC3)C2)n1 (configuration not stated),-1.31
10,Cn1c(Nc2ccc(F)cc2)c(C#N)c(=O)n(C)c1=O,1.77
11,Cc1ccc(NC(=O)NC(C)c2nc[nH]n2)cc1Cl (configuration not stated),-2.06
12,O=C(CNc1cc2c(cc1Cl)OCCCO2)NCc1ccc(F)cc1,0.854
13,COc1ccc(CCNC(=O)Nc2cc(C)nn2C)cc1,-2.87
14,CC(NC(=O)N(C)Cc1cnn(C)c1)c1nncn1C (configuration not stated),-3.03
15,COc1ccc(CNC(=O)Nc2ccc(CN3CCOC3=O)cc2)cc1,-1.44
16,CCCn1nc2c(cc1=O)CN(CC(=O)Nc1cc(C)no1)CC2,-4.59
17,COCCCNC(=O)CN(C)Cc1ccc(F)cc1Cl,-7.33
18,Cc1nc(CNC(=O)NC2CCN(c3ncccn3)CC2)cs1,-141
19,O=C(c1ccc(=O)[nH]n1)N1CCCC1CCc1ccccc1 (configuration not stated),8.89
20,CCN(CC(=O)NC(C)C)C(=O)C(C)(C)c1ccc2c(c1)OCCO2,-2.79
21,CC(=O)Nc1nc(C(=O)NCCOc2ccccc2F)cs1,-6.19
22,CCc1nc(COc2ccc(N(C)C(C)=O)cc2)no1,-0.408
23,COc1c(C)cnc(CNC(=O)CCc2nc3ccccc3[nH]2)c1C,-5.27

row,Compound,cytotoxicity at 10 µM [%]
1,Cc1cccnc1NC(=O)C1CCN(C(C)C(=O)NC(C)(C)C)CC1 (configuration not stated),3.15
2,O=C(CSc1nnc[nH]1)NCc1cccs1,0.284
3,CCc1cnc(CNC(=O)NC2CCN(C3CCCC3)CC2)s1,-1.06
4,COc1cccc2c1CCN(C(=O)NCc1nnc3ccccn13)C2,0.67
5,CN(CCn1cccn1)S(=O)(=O)c1cccc(F)c1C#N,3.41
6,CC(C)n1cnnc1CN(C)Cc1ccc(CO)o1,3.68
7,O=C(c1cccc(-c2ccc(F)cc2)c1)N1CCCC(O)(CO)CC1 (configuration not stated),-4.77
8,CN1CCCCC1Cc1nc2c(cc1C(N)=O)CCC2 (configuration not stated),-9.55
9,COc1ccc(C(=O)N2CCN(C(=O)Cn3nccc3C)CC2)cc1,6.88
10,CC(NS(C)(=O)=O)C(=O)N(C)Cc1csc(-c2cccs2)n1 (configuration not stated),-0.525
11,CCN(CCCN1CCOCC1)C(=O)c1cnn(CC)c1,46.6
12,O=C1NCCCCC1NC(=O)C1(Oc2ccc(Cl)cc2)CCNCC1 (configuration not stated),-6.21
13,O[C@H]1[C@H](n2cc(-c3ccccn3)nn2)c2ccccc2C12CCNCC2,-11.5
14,COc1cc(N[C@@H](Cc2ccccc2)C(N)=O)ncn1,10.1
15,Cc1ccc2ncccc2c1CN1CC[C@H](N(C)C)[C@H](CCC(=O)O)C1,-148
16,O=C1CN(C(=O)c2cc(-c3ccco3)nc3c(Cl)cccc23)CCN1,-5.2
17,CN(Cc1ccoc1)c1ccc(-c2nccn2C)nn1,-5.12
18,Cc1ccc(S(=O)(=O)NCC2CNCCOC2)cc1Cl (configuration not stated),0.858
19,CCc1ccc2nc(C)cc(C(=O)NC3CCNC3=O)c2c1 (configuration not stated),-4.65
20,Cc1ncsc1CN1CC(C)(C2CC2)CC1=O (configuration not stated),0.832
21,COCCNC(=O)[C@H]1C[C@@](CC(C)C)(C(=O)O)N(C)[C@H]1c1cccnc1,-6.16
22,Cc1cc(C2CCC2)nc(NCCC23CCCN2CCC3)n1,0.414
23,CCc1nc(N2CCCC(O)(CO)CC2)ncc1C (configuration not stated),10.8

row,Compound,cytotoxicity at 10 µM [%]
1,Cc1ccc(SCCN(C)C(=O)c2cn(CCN)nn2)cc1,-4.7
2,O=C(Nc1ccccc1OCCc1ccccn1)N1CCOCC1,3.18
3,CC(=O)N1CCCC(C(=O)NCc2noc(Cc3ccccc3)n2)C1 (configuration not stated),3.02
4,Cc1nnc(NC(=O)N2CCCN(C3CCCC3)CC2)s1,-3.16
5,O=C(c1cnc(COc2ccccc2)nc1O)N1CCC(F)(F)CC1,-3.11
6,CNC(=O)C1CCN(c2ncc3c(n2)CCN3c2ccccc2)C1 (configuration not stated),-10.1
7,COc1cccc(-c2c[nH]c(C)n2)c1F,-3.29
8,O=C(Cn1nc2ccccc2n1)N1CCCC(O)(CN2CCCC2)C1 (configuration not stated),-10.4
9,Cc1cccc(C2CCCN(C(=O)CN3CCC(C(N)=O)CC3)C2)c1 (configuration not stated),-5.17
10,CCCn1ccnc1CN1C[C@@H](NC(C)=O)[C@H](c2ccc(OC)cc2)C1,0.344
11,CC(C)=CCCC(C)CN1CCC(n2cc(CO)nn2)CC1 (configuration not stated),-6.37
12,CCC(=O)c1ccc(OCC(=O)NC(C)c2nnc(C)[nH]2)cc1 (configuration not stated),5.37
13,C[C@@H]1CN(Cc2ccc(C(F)(F)F)cc2F)CC[C@]1(C)O,4.54
14,COc1ccc2c(C)c(C(=O)NC3CCOCC3)oc2c1,15.2
15,O=C(CSc1ccccc1)N1CCc2c(ncnc2N2CCOCC2)C1,-7.15
16,O=C(c1ncccc1O)N1CCc2c(ncnc2N2CCOCC2)C1,-3.99
17,CC(C)c1cc(C(=O)N2CCN(c3ccncc3)CC2)n(C)n1,-3.5
18,COc1cccc2c1OCC(CNC(=O)CN(C)C1CCCC1)C2 (configuration not stated),-147
19,CNc1ncc(CN(C)C(=O)[C@@]23CNC[C@@H]2CN(C2CCCC2)C3)cn1,0.153
20,Cc1nccc(-c2ccccc2)c1C(=O)N1CCC2(CN(C)C(=O)O2)C1 (configuration not stated),4.77
21,COC[C@@H]1CCCN1C(=O)c1cc(-c2cccc(OC)c2)n[nH]1,6.6
22,CCNC(=O)[C@@H]1C[C@H](N)CN1c1cc(C(F)(F)F)nc(N2CCCC2)n1,-3.97
23,CC(C)(C)n1ccc(C(=O)N2CCCC(c3ccc(C(=O)O)cc3)C2)c1 (configuration not stated),1.31

row,Compound,cytotoxicity at 10 µM [%]
1,O=C(Nc1ccc(F)cc1)C1CNCCN1C(=O)CCO (configuration not stated),1.93
2,O=C(COCc1ccccc1)N1CCC(OCc2cccnc2)CC1,4.41
3,COC1CCN(C(=O)Nc2cc(C(F)(F)F)c[nH]c2=O)CC1,4.1
4,COc1cccc(COCC(=O)N2CCCN(CC(N)=O)CC2)c1,-7.04
5,Cc1cccc(-c2noc(CN3CCOC(Cn4cccn4)C3)n2)c1 (configuration not stated),-3.07
6,O=C(CCN1CCOC(Cn2cccn2)C1)NC1CCCCC1 (configuration not stated),-6.28
7,Cc1cc(C)n(CC2CCCN2C(=O)c2nccc3ccccc23)n1 (configuration not stated),-7.49
8,CC(Cn1cccn1)NC(=O)NCc1ccc(C(N)=O)cc1 (configuration not stated),-3.2
9,CCn1ccnc1CN1CCN(CC(O)c2cccc(F)c2)CC1 (configuration not stated),0.272
10,CCOc1ncccc1C(=O)N1CCCC(c2nncn2C)C1 (configuration not stated),-8.47
11,CN(Cc1ccsc1)C(=O)CN1CCCCC1Cn1cccn1 (configuration not stated),-1.07
12,CN(C)[C@@H]1CCN(c2ncc(F)cn2)[C@H]1Cc1ccccc1,-1.65
13,COCC1CN(Cc2ccc(C)o2)Cc2nnn(C)c21 (configuration not stated),-4.53
14,CCN(C)c1ncnc2c1CCN(C(=O)c1ccoc1C)CC2,-0.675
15,O=C([C@@H]1CCO[C@@H]2CCN(CCc3ccccc3)C[C@@H]21)N1CCCC1,-3.06
16,COc1c(CNC2(c3noc(C)n3)CCC2)c(C(C)C)nn1C,2.08
17,N#Cc1cccc(CN2Cc3nccn3CC(COCC3CC3)C2)c1 (configuration not stated),-127
18,Cc1nn(C)cc1C(=O)N1C[C@@H]2CC[C@H]1CN(S(=O)(=O)N(C)C)C2,19.8
19,COCCN1C[C@@H]2CC[C@H]1CN(Cc1ccc3ccccc3n1)C2,-11.3
20,CNc1ccnc(N2C[C@H]3CC[C@@H](C2)N(CCOC)C3=O)n1,7.64
